Source: PubChem BioAssay
NR2E3 ag-1 = NR2E3 (human) agonism | GST-NR2E3/biotin-RetCOR TR-FRET, 1536-well | inhibition of corepressor binding, % at 4.78 µM | hit rate 0.12% among 320,000 | AID 2300;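 active = percent inhibition above the cutoff of mean plus 3 SD of all tested compounds, set per screening campaign, cut at about 20% in these data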
Target sequence (Q9Y5X4 whole entry, looked up): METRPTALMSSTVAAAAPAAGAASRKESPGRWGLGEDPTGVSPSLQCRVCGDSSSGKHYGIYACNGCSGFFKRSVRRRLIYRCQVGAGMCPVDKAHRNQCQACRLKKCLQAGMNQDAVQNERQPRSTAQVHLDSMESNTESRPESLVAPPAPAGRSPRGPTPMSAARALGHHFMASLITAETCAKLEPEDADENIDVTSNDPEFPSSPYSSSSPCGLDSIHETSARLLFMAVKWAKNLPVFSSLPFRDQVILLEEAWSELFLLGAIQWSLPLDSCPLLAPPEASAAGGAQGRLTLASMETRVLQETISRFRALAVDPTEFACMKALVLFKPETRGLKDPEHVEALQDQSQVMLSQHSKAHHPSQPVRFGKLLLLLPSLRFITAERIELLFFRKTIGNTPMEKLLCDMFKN
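Material – GST-tagged NR2E3 plus biotinylated RetCOR corepressor · Quantity – NR2E3 fusion 1.35 nM · Times – 5 h incubation at 4 °C · Medium – pH 7.5 Tris-based buffer · Technique – TR-FRET, Eu(K)-anti-GST donor, streptavidin-D2 acceptor, ex 340, em 617/671 nm · Benchmarks – high control biotin, low control 0.6% DMSO · Format – 1536-well plates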
aDG glyco act = increases alpha dystroglycan glycosylation | AID 624168 | activation, % at 10 µM | hit rate 0.22% among 360,000 | Pro5-aDG cells, alpha-DG glycosylation AlphaScreen (IIH6); 0% Pro5, 100% B10-LARGE cell signal;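 active = activation of at least 8% versus controls, or a plate z-score of at least 8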;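 note: Pro5 are CHO cells carrying HIG-tagged alpha-DG that lacks glycosylation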
NR2E3 ag-2 = agonists of human NR2E3 nuclear receptor | CHO-S Gal4-NCOR/VP16-NR2E3 two-hybrid, luciferase | inhibition of corepressor binding, % at 3.98 µM | hit rate 0.35% among 360,000;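 active = inhibition above the mean of all tested compounds plus 3 SD, cut at about 70% in these data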;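 note: higher means lower luciferase signal from less NR2E3 corepressor binding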
697 NFkB inh = lowers PMA/ionomycin-induced NF-kB signal in 697 B cells; 697 B-cell NF-kB luciferase reporter, 16 h; hit rate 0.33% among 330,000; inhibition, % at 4 µM; in the data active = inhibition above about 35%
MPTP inh = inhibitors of mitochondrial permeability transition pore. inhibition, % at 10 µM. isolated mouse mitochondria, Ca2+ swelling absorbance, 30 min. AID 602449. hit rate 1.4% among 360,000;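 active = inhibition of 50% or more, scaled per plate between neutral and stimulator controls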
Jurkat NFkB inh = lowers PMA/ionomycin-induced NF-kB signal in Jurkat cells | PMA/ionomycin-induced NF-kB luciferase reporter, luminescence | inhibition, % at 4 µM | hit rate 0.53% among 330,000 | AID 435003; in the data active = inhibition above about 50%
Rh123 counter = Rhodamine 123 counter-screen of mitochondrial pore hits | hit rate 78% among 5,000 | inhibition, % at 10 µM | AID 624504 | shares compounds with MPTP inh | isolated mitochondria, membrane potential, Rhodamine 123 fluorescence; in the data active = inhibition above about 22%
MPTP abs DR = dose response confirmation of mitochondrial permeability transition pore inhibitors; isolated mitochondria swelling, absorbance; IC50, µM; hit rate 58% among 780; shares compounds with MPTP inh; in the data active = IC50 below about 20 µM
MPTP counter DR = active in counter-screen for permeability transition pore inhibitors | shares compounds with MPTP inh | hit rate 49% among 780 | isolated mitochondria counterscreen, fluorescence read-out | IC50, µM | AID 651564; in the data active = IC50 below about 80 µM
Of the large screens only hits and unclear results are named; the others gave an inactive call (follow-up assays come after a bar, where shown); ! = a repeat was not active. Hits are enriched below; roughly 2.4% of the tested compounds scored in any of these assays.

O=C(N/N=C/c1cc([N+](=O)[O-])cc(Br)c1O)C12CC3CCC(CC(C3)C1)C2	MPTP inh 84 | Rh123 counter 28
N=c1c(S(=O)(=O)c2ccccc2)cc2c(=O)n3ccccc3nc2n1CCCN1CCOCC1	none
O=S(=O)(c1ccc(NC(=S)NCCc2ccccc2)cc1)N1CCOCC1	MPTP inh 66.6 | Rh123 counter 85.1
O=C(CCN1C(=O)/C(=C/c2ccc3c(c2)OCO3)SC1=S)Nc1ccc(C(=O)O)cc1	none
CN1/C(=C\C(=O)Nc2ccc(Cl)cc2)C(C)(C)c2ccccc21	MPTP inh 79 | Rh123 counter 70
Cc1ccc(S(=O)(=O)N(CC(=O)NC2CC3CCC2C3)c2ccccc2)cc1 (stereo unspecified)	none (no result: NR2E3 ag-1, 697 NFkB inh, Jurkat NFkB inh)
CCc1sc(NC(=O)CCC(=O)O)nc1-c1cc2ccccc2oc1=O	none
O=[N+]([O-])c1ccc(N2CCN(C(=S)Nc3ccc(F)cc3)CC2)cc1	none
CCc1cc2c(=O)c(-c3cnn(-c4ccccc4)c3)c(C)oc2cc1OCC(=O)Nc1ccc(F)c(F)c1	MPTP inh 80.2 | Rh123 counter inactive | MPTP abs DR inactive | MPTP counter DR inactive
FC(F)Sc1ccc(NC(=S)NC2CCCC2)cc1	MPTP inh 95 | Rh123 counter 94
N#CCCN(C(=O)Nc1ccc(Cl)c(Cl)c1)c1ccccc1	MPTP inh 97.0 | Rh123 counter 92.9
CCCC[C@@H]1C=C(C(=O)O)[C@H](c2ccc(C)cc2)N1S(=O)(=O)c1ccc(C)cc1	none (no result: NR2E3 ag-1)
CC(C)C(=O)NC(=S)Nc1ccccc1C(F)(F)F	none
CCOC(=O)c1ccc(NC(=O)c2ccc(OC(C)C)c(OC)c2)cc1	none
O=[N+]([O-])c1ccc(NC(=S)N2CCc3ccccc3C2)cc1	MPTP inh 58 | Rh123 counter 65
NCCCC[C@H]1CN=C(N)N1CCCCC1CCCCC1	MPTP inh 74.0 | Rh123 counter inactive | MPTP abs DR inactive | MPTP counter DR inactive
O=C(NC1CCCCC1)c1cc2ccccc2cc1O	MPTP inh 115 | Rh123 counter 49
O=C(Nc1ccc(F)cc1)c1ccc(S(=O)(=O)N2CCCC2)cc1	none
O=[N+]([O-])c1cc([N+](=O)[O-])c2cc(-c3cccnc3)[nH]c2c1	MPTP inh 52 | Rh123 counter 56
S=c1[nH]ccn1-c1c(Cl)cccc1Cl	none
CC(C)OC(=O)c1c2c(n3ccccc13)C(=O)c1ccccc1C2=O	none
COc1ccccc1NC(=O)COC(=O)c1ccc([N+](=O)[O-])s1	none
Cc1cnc(NC(=O)CSc2ccc(Cl)cc2)s1	none
COC(=O)C1=C(C(=O)OC)[C@@H]2N(C)c3ccccc3[C@@]23C[C@@H](C(=O)OC)N(C(=O)COCc2ccccc2)C3=N1	none
COc1ccc(COC(=O)c2cc(S(=O)(=O)N3CCCCC3)ccc2N2CCOCC2)cc1	none
Cc1nn(-c2ccccc2)c2c1C(c1cccs1)C(C#N)=C(N)O2 (stereo unspecified)	MPTP inh 75 | Rh123 counter inactive
COc1ccc(Cl)cc1C(=O)NNC(=O)CNC(=O)c1ccco1	none (no result: NR2E3 ag-1)
COc1ccc(OCCSCc2nnc(NC(=O)Nc3ccc(Cl)cc3)s2)cc1	MPTP inh 94.4 | Rh123 counter 71.4
OCCN1CCN(c2nc(-c3ccccc3)c3cc(Cl)ccc3n2)CC1	MPTP inh 80 | Rh123 counter inactive | MPTP abs DR 9.2 | MPTP counter DR inactive
Cc1ccc(C)c(COc2coc(CN3CCN(C(=O)c4ccco4)CC3)cc2=O)c1	none
CCC(Sc1ccc2nnc(CCNS(=O)(=O)c3ccc(OC)cc3)n2n1)C(=O)OC (stereo unspecified)	none
O=C(NNC(=S)Nc1ccc(Cl)cc1Cl)c1ccncc1	MPTP inh 63.3 | Rh123 counter inactive | MPTP abs DR inactive | MPTP counter DR 42.4
O=C(Oc1c(Br)cc([N+](=O)[O-])cc1Br)c1cccnc1	MPTP inh 72 | Rh123 counter 96
CCC(=O)c1ccc2c(c1)N(CCCN(C)C)c1ccccc1S2	MPTP inh 71.7 | Rh123 counter inactive
CCOC(=O)c1cccc(NC(=O)CSc2nncn2-c2ccccn2)c1	none
COCCCC/C(=N\OCCN)c1ccc(C(F)(F)F)cc1	MPTP inh 82! | Rh123 counter inactive | MPTP abs DR 13 | MPTP counter DR inactive
COc1ccc(-c2cc(CCCC(=O)NCCc3cc(OC)ccc3OC)no2)cc1	none
O=C(COn1nnc2ccc(S(=O)(=O)N3CCOCC3)cc21)NCc1cccc(Cl)c1	none (no result: NR2E3 ag-1, 697 NFkB inh, Jurkat NFkB inh)
CC(OC(=O)c1ccc(CN2CCCC2=O)cc1)C(=O)Nc1ccc(Cl)cc1 (stereo unspecified)	none
O=C(Nc1cccc(Cl)c1)OCCN1CCN(Cc2ccccc2)CCC1=O	MPTP inh 93 | Rh123 counter 89
COc1ccc(Cl)cc1NC(=O)c1cccc([N+](=O)[O-])c1O	MPTP inh 85 (no result: NR2E3 ag-1, 697 NFkB inh, Jurkat NFkB inh) | Rh123 counter 96
CC(C)(C)c1ccc(Oc2ccc(NC(=O)c3cccs3)cn2)cc1	MPTP inh 54 | Rh123 counter 44
CC1CCN(CCCNS(=O)(=O)c2cc(Br)cc3c2N(C(=O)C2CC2)CC3)CC1	none
CC(=O)c1ccc(NC(=O)Nc2ccc(S(=O)(=O)N3CCCC3)cc2)cc1	MPTP inh 80 (no result: NR2E3 ag-1) | Rh123 counter 93
O=C(Nc1ncc(S(=O)(=O)c2ccc([N+](=O)[O-])cc2)s1)c1cccc2ccccc12	MPTP inh 54 | Rh123 counter 79
O=C(c1ccc(-c2ccccc2)c(F)c1)C1CCCN(C(=O)c2cncs2)C1 (stereo unspecified)	MPTP inh 51.5 | Rh123 counter 52.1
COC(=O)c1ccc2c(=O)n(CCCCCC(=O)N3CCN(c4ccccc4)CC3)c(=O)[nH]c2c1	MPTP inh 64.5 | Rh123 counter 46.1
CN1CCN(C(=O)C(=O)c2cn(CC(=O)N3CCCCCC3)c3ccccc23)CC1	none (no result: NR2E3 ag-1, 697 NFkB inh, Jurkat NFkB inh)
S=C(NCCc1ccccn1)Nc1cc(Cl)cc(Cl)c1	MPTP inh 60.1 | Rh123 counter 77.1
CCCCCCc1cc2cc(C(=O)NC)c(=N)oc2cc1O	MPTP inh 96 | Rh123 counter 91
O=C(Nc1ccc(Cl)cc1)Nc1ccccc1CC[N+](=O)[O-]	MPTP inh 83 | Rh123 counter 85
COc1cc(OC)cc(C(=O)NC(=S)NNC(=O)[C@H]2C[C@@H]2c2ccccc2)c1	MPTP inh 82.5 | Rh123 counter inactive
COc1ccc(-c2noc(CCC(=O)Nc3cccnc3)n2)cc1	none
Cc1ccc([C@@H]2CC=C(C(=O)O)[C@H](c3ccc(Cl)cc3)N2S(=O)(=O)c2ccc(C)cc2)cc1	none
